Rows were chosen to be rich in hits. Some 3.9% of all compounds tested hit in one or more screens of this group.
XBP1 UPR activ – activators of adaptive arm of unfolded protein response (XBP1); CHO-XBP1 luciferase reporter, IRE1-XBP1 UPR activation, luminescence; percent of tunicamycin response, DMSO as zero; activation, % at 20 µM; 0.33% of 330,000 active; AID 463104;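 active = versus positive control, 20 µM dose yields 30% or more activation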;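 also: 100% = tunicamycin at 10 µg/mL and 0% = DMSO only wells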
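assay system = CHO-XBP1 luciferase reporter cells | amount = 1000 cells/well | buffer or medium = F12 plus 10% FBS | compound dosing = single point, 20 µM final compound, 1% DMSO | incubation = 16-18 h cell attachment at 37 °C, then 6 h compound exposure | detection = Steady-Glo luminescence read | controls = tunicamycin 10 µg/mL and vehicle-only wells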
UPR CHOP act – activators of apoptotic arm of unfolded protein response (CHOP); 0.34% of 330,000 active; CHO-CHOP luciferase reporter, UPR activation, luminescence; percent of tunicamycin response over DMSO baseline; activation, % at 10 µM; AID 449763;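 active = at 10 µM dose, activation of 40% or more, normalized to positive control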;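 also: 100% = tunicamycin at 10 µg/mL and 0% = DMSO alone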
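Dosing – one dose, 10 µM in 0.5% DMSO · System – CHO-CHOP cells, stable luciferase reporter of PERK-eIF2a-CHOP signalling · Input – 500 cells/well · Control set – tunicamycin 10 µg/mL final as positive, DMSO-only wells as negative · Timing – 6 h compound treatment, 37 °C · Measure – % activation vs tunicamycin · Technique – luminescence read with Steady-Glo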
tim10-1 inh – tim10-1 yeast growth inhibition | inhibition, % at 20 µM | 2.2% of 330,000 active | S. cerevisiae tim10-1 ts strain growth, BacTiter-Glo, 24 h;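 active = inhibition of at least 40%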;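 also: mutant grown at 25 °C; 0% = DMSO wells with yeast and 100% = wells holding no yeast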
tim23-1 inh – tim23-1 yeast growth inhibition. AID 463212. 1.3% of 330,000 active. inhibition, % at 20 µM. S. cerevisiae tim23-1 growth, BacTiter-Glo luminescence, 24 h;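 active = growth inhibition of the mutant yeast at or above 50%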;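 also: temperature-sensitive mutant grown at 25 °C; plate controls were DMSO-treated mutant yeast for no effect and medium wells lacking yeast for full effect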
TIM10 inh – inhibits growth of TIM10 yeast strain | inhibition, % at 10 µM | AID 463195 | 1.4% of 330,000 active | S. cerevisiae TIM10 strain growth, BacTiter-Glo luminescence, 24 h;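 active = inhibition of 40% or more at the single tested concentration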;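 also: wild-type TIM10 isogenic control strain grown at permissive 25 °C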
tim10-1 confirm – tim10-1 yeast growth inhibition, confirmed | AID 463213 | 56% of 7,400 active | inhibition, % at 20 µM | S. cerevisiae tim10-1 ts strain growth, BacTiter-Glo, 24 h | shares compounds with tim10-1 inh;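 active = inhibition of yeast growth at or above a set limit in either of two repeat tests at 20 µM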;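 also: tim10-1 mutant grown at permissive 25 °C to find synthetic lethal compounds; 0% = DMSO yeast wells and 100% = medium wells without yeast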
TIM10 conf – TIM10 yeast growth inhibition, confirmed. shares compounds with TIM10 inh. S. cerevisiae tim10 strain growth, BacTiter-Glo luminescence, 24 h. inhibition, % at 10 µM. 63% of 4,600 active. AID 463215;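 active = inhibition of yeast growth at or above a set limit in either of two replicates at 10 µM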;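 also: this counterscreen used the strain with wild-type TIM10; 0% = yeast with DMSO and 100% = medium wells lacking yeast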
Active calls of the source: *; . = not tested or not shown.

SMILES | XBP1 UPR activ | UPR CHOP act | tim10-1 inh | tim23-1 inh | TIM10 inh | tim10-1 confirm | TIM10 conf
COc1ccc(C(CNC(=O)c2cc3ccccc3o2)N2CCCCC2)cc1 (stereo not drawn) | -1.9 | 0.2 | 6.6 | 9.2 | 5.4 | . | .
Cc1ccc(-c2nn(-c3ccccc3)c3[nH]c(=O)c(CNCc4ccccc4)cc23)cc1 | 1.8 | 4.9 | 52.5* | 47.3 | 43.3* | 46.8* | 42.1*
COc1ccc2c(c1OC)C(=O)N1N=C(c3ccc(Br)cc3)CC21 (stereo not drawn) | 3.1 | 3.5 | 48.2* | 39.7 | 40.0* | 40.3* | -3.2
Cc1ccc(CNC(=O)/C(C#N)=C\c2ccc(N(C)C)cc2)cc1 | 1.8 | -0.6 | 45.4* | 19.8 | 45.1* | 29.2 | 17.1
C=CCOc1ccc(/C=C/C(=O)OCC(=O)N2CCC(c3ccccc3)=N2)cc1 | -1.0 | -0.8 | 20.6 | 8.1 | 13.0 | . | .
Cc1ccc(S(=O)(=O)N2CCOCC2)cc1NC(=O)COC(=O)C1(C)CC1(Cl)Cl (stereo not drawn) | -1.8 | 0.8 | 15.5 | 13.0 | 5.1 | . | .
CCOC(=O)c1c(CSc2ccc(CC)cc2)oc2ccc(O)c(CN(C)C)c12 | 25.4 | 1.4 | 49.2* | 24.2 | 55.1* | 57.6* | 64.8*
Cc1ccccc1-c1cc(C(=O)NCc2cccc(C(F)(F)F)c2)n(CC2CC(c3cccnc3)=NO2)n1 (stereo not drawn) | -5.2 | -1.6 | 0.5 | 6.0 | -11.1 | . | .
C=C1CCC[C@]2(C)C[C@H]3OC(=O)C(CNC(CC)CO)[C@H]3CC12 (stereo partly drawn) | -7.0 | -1.1 | 52.0* | 35.0 | 15.8 | 45.1* | .
CCOC(=O)c1sc(Nc2ccc(C)cc2C)nc1C | 1.7 | 1.7 | 48.2* | 3.6 | 63.5* | 27.6 | 39.8*
O=C(c1ccc2nc[nH]c2c1)N1CCN(c2cccc(C(F)(F)F)c2)CC1 | -5.7 | 0.8 | 37.1 | 33.6 | 28.3 | . | .
CN=C(Nc1ccc(C)c(C)c1)SC1CC(=O)N(c2ccc(OC)cc2)C1=O (stereo not drawn) | -2.3 | -1.9 | 35.0 | -5.7 | 33.7 | . | .
Cc1ccc(S(=O)(=O)Nc2cccc(C(=O)NCCCn3ccnc3)c2)cc1F | 1.5 | 0.3 | -5.4 | -4.2 | -4.1 | . | .
O=C(NCC1COc2ccccc2O1)Nc1ccccc1F (stereo not drawn) | 0.9 | 3.5 | 9.2 | 29.1 | 24.3 | . | .
Cc1nnc(-c2cccc(Br)c2)c2cn(-c3ccccc3Cl)nc12 | 0.6 | 1.2 | 51.0* | 41.7 | 51.4* | 39.2* | 49.9*
CCOc1ccc(S(=O)(=O)N2CCOCC2)cc1NC(=O)CSCc1c(C)noc1C | -4.5 | 0.4 | 10.8 | 4.1 | 4.2 | . | .
Cc1cc2nnc(SCC(=O)OC(C)C)n2c2ccccc12 | 1.6 | 2.8 | 28.8 | 18.5 | 25.9 | . | .
CC(C)c1ccccc1NC(=O)C1C2C=CC(C2)C1C(=O)O (stereo not drawn) | -2.4 | 1.8 | 2.6 | -0.4 | 1.4 | . | .
CC(=O)Oc1ccc(N2C(=O)C3C(C2=O)C2(C)C=CC3(C)O2)cc1 (stereo not drawn) | -0.4 | 4.9 | 55.5* | 2.2 | 83.2* | 92.7* | 87.4*
Cc1ccc(S(=O)(=O)N2[C@@H](c3ccc(F)cc3)C(C(=O)O)=CC[C@H]2c2cccs2)cc1 | 1.2 | -2.1 | 7.6 | -3.2 | -13.1 | . | .
S=c1[nH]nc(COc2ccccc2)n1/N=C/C(Cl)=C/c1ccccc1 | 0.8 | -2.2 | 59.5* | 44.5 | 51.6* | 55.6* | 45.5*
CCOC(=O)CNC(c1ccccc1)c1cc(Br)ccc1NC(=O)CCN1CCOCC1 (stereo not drawn) | -4.2 | -4.0 | 45.0* | -13.0 | 54.9* | 39.8* | 40.0*
Cc1c(Nc2nc(-c3ccccc3)cs2)c(=O)n(-c2ccccc2)n1C | 0.6 | -0.7 | 19.2 | 8.5 | 3.3 | . | .
COc1ccc(C(=O)n2c(SC)nc3cc4c(cc32)OCCO4)cc1 | 1.5 | 1.6 | 43.4* | 43.7 | 47.4* | 37.5* | 21.4
COc1ccc(C2C(=O)N(CCc3ccccc3)CC(=O)N2C2CCCC2)cc1 (stereo not drawn) | 1.1 | 1.2 | 44.2* | 32.5 | 15.7 | 29.4* | .
SMILES | XBP1 UPR activ | UPR CHOP act | tim10-1 inh | tim23-1 inh | TIM10 inh | tim10-1 confirm | TIM10 conf
N#CC1=C(SCC(=O)c2ccc(Cl)cc2)NC2=C(C(=O)CCC2)C1c1ccco1 (stereo not drawn) | -1.6 | 0.9 | 46.0* | 25.4 | 30.6 | 22.7 | .
Cc1ccc(C(C)C)cc1S(=O)(=O)NCc1ccccn1 | 0.5 | 2.1 | 13.6 | 25.7 | -1.1 | . | .
CCOc1ccc2nc(SCC(=O)NNC(=O)c3ccco3)c(C)cc2c1 | -3.5 | 0.9 | 9.9 | -2.1 | 8.9 | . | .
CC(C)(C)c1cnnn1-c1ccc(NC(=O)c2ccc3c(c2)OCO3)cc1 | 1.7 | 3.1 | 43.8* | 37.9 | 42.0* | 25.6 | 33.8*
COc1ccccc1NC(=S)N1CCCCCC1 | -5.6 | 1.9 | -20.8 | 1.4 | -1.8 | . | .
COc1ccc2nc(SCC(=O)NCc3ccc(OC)c(OC)c3)[nH]c2c1 | -0.4 | 1.8 | -14.3 | 1.6 | 5.8 | . | .
Cc1ccc(N=Cc2c(O)n(C)c(=O)n(C)c2=O)nc1 | 1.1 | 3.9 | 40.4* | 24.7 | 43.1* | 17.0 | 33.5*
Cc1ccc2nc(NC(=O)c3ccc(Cn4cc(Cl)cn4)o3)sc2c1 | 3.9 | 4.2 | 46.0* | 35.7 | 50.5* | 21.6 | 33.3*
Cc1cccc(NC(=O)Nc2cnccn2)c1C | -0.2 | 0.4 | 6.0 | 1.1 | 10.2 | . | .
Cc1ccc(-c2[nH]nc(N)c2N=Nc2ccccc2C)cc1 | 1.9 | 0.9 | 56.3* | 19.8 | 45.1* | -0.4 | 45.8*
O=C(NC(=S)Nc1ccccc1N1CCOCC1)c1cccc([N+](=O)[O-])c1 | -1.9 | 1.7 | 44.0* | 41.3 | 43.9* | 34.8* | 42.9*
Cn1c(SCC(=O)Nc2cccnc2Cl)nc2ccccc21 | 1.5 | 0.5 | -4.6 | 6.9 | -4.7 | . | .
O=c1cc(-c2ccccc2Cl)oc2cccc(O)c12 | 8.2 | 3.3 | -16.9 | 7.1 | -0.3 | . | .
CCN(CC)C(=O)c1[nH]cnc1C(=O)NCC(=O)OCc1ccccc1 | 0.8 | -4.6 | -14.1 | -3.0 | -0.7 | . | .
Cc1ccsc1/C=N/NC(=S)NCCc1ccccc1 | 3.8 | 0.5 | 54.0* | 18.2 | 40.8* | -17.3 | 43.5*
Cc1cc(Cl)ccc1OCC(=O)NNC(=O)CCOc1ccccc1 | 1.4 | -1.0 | -19.3 | -10.1 | -15.2 | . | .
CC(=O)N1CC(C)Sc2ccc(S(=O)(=O)NC(C)c3ccccc3)cc21 (stereo not drawn) | -1.6 | 3.6 | 21.2 | 25.0 | 15.7 | . | .
Cc1ccc(NC(=O)CC2SC(=O)N(c3ccccc3)C2=O)cc1 (stereo not drawn) | -3.7 | -1.7 | 49.0* | 46.1 | 41.1* | 41.5* | -8.9
COc1ccc(N2CCN(c3oc(COc4ccccc4)nc3C#N)CC2)cc1 | -2.8 | 0.7 | 25.8 | 16.5 | 24.7 | . | .
Cc1ccccc1-n1sc2cc(F)ccc2c1=O | -3.4 | 2.3 | 40.3* | 41.3 | 48.9* | 38.1* | 70.0*

Compound activity (PubChem BioAssay)
